# In paper PMC2696058 (Bioorganic & medicinal chemistry, 2009):
# Columns and labels:
# [1] = Decomposition of compound solutions followed by TLC; format: physicochemical; settings: aqueous solution
# [2] = biological target: N^5CAIR synthetase (Escherichia coli, UniProt P09029); test: Kinetic analysis, PK/LDH coupled ATPase assay; format: biochemical; settings: for Inhibition of N^5CAIR synthetase by DMSO (non-aqueous) solutions: compound added as DMSO solution, not aqueous solution; for Mode of inhibition with respect to AIR / Mode of inhibition with respect to ATP: steady-state kinetics; for Mode of inhibition with respect to AIR: varied AIR; for Mode of inhibition with respect to ATP: varied ATP
# Chain of N^5CAIR synthetase (P09029 whole entry): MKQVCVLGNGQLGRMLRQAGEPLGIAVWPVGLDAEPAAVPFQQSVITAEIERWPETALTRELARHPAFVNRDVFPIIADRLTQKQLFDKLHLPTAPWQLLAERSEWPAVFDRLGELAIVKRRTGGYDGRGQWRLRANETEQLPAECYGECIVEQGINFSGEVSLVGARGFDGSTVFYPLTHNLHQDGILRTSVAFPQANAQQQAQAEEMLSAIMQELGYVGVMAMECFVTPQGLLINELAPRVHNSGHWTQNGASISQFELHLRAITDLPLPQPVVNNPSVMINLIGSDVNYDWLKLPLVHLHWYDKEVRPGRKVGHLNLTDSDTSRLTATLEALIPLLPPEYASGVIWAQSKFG
# [3] = biological target: T1, human AIR carboxylase:SAICAR synthetase (Homo sapiens, UniProt P22234); test: Coupled assay against human bifunctional enzyme; format: biochemical; settings: 200 μM compound, both activities assayed simultaneously
# T1 sequence (P22234 1-425): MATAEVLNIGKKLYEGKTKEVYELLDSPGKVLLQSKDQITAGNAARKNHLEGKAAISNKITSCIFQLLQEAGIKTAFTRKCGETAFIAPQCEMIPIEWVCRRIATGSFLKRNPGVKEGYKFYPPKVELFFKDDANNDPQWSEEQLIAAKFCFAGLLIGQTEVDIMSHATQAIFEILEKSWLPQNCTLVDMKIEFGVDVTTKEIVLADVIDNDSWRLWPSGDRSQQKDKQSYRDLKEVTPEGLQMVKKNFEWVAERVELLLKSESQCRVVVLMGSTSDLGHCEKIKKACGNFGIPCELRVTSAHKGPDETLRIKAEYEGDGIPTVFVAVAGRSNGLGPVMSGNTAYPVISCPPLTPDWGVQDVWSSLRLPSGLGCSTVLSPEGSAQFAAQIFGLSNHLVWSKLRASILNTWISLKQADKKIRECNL
# Outline: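 His-tagged human bifunctional AIR carboxylase:SAICAR synthetase, expressed from a pET22b vector and purified on a cobalt affinity column, >95% pure by SDS-PAGE. The carboxylase and synthetase activities were measured together in one coupled assay, following a method previously described for the Gallus gallus bifunctional enzyme.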
Compound,Time to complete decomposition to ninhydrin [1],Inhibition of N^5CAIR synthetase by DMSO (non-aqueous) solutions [2],Mode of inhibition with respect to AIR [2],Mode of inhibition with respect to ATP [2],"Inhibition of either enzymatic activity (AIR carboxylase, SAICAR synthetase) [3]"
Cc1nc(NC2(O)C(=O)c3ccccc3C2=O)cs1 [Compound 2],around 45 minutes,neither compound resulted in inhibition,,,
CCN(CC)C(=O)CN1C(=O)C(=O)c2ccccc21 [Compound 7],,,non-competitive,non-competitive,no inhibition
CCOC(=O)c1noc(C)c1-c1csc(CS(=O)(=O)c2ccc(Cl)cc2)n1 [Compound 13],,,competitive,uncompetitive,no inhibition
"Cc1cc2nc3c(=O)[nH]c(=O)nc-3n(C[C@H](O)[C@H](O)[C@H](O)CO)c2cc1C [Compound 14, riboflavin]",,,noncompetitive,noncompetitive,no inhibition
Cc1nonc1NC1(O)C(=O)c2ccccc2C1=O [Compound 1],approximately 30 minutes,neither compound resulted in inhibition,,,
